The nature of data set [1]: Half life in rat plasma at 10 uM up to 360 mins by LC-MS/MS analysis. The data set is classed as ADME, cell-free. The procedure, abridged: (§1)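 Plasma incubated in duplicate at 37 °C with 10 µM test compound (1% methanol; from 1 mM methanol stock). Samples taken at 0, 15, 30, 60, 120, 240 and 360 min and quenched with 9 volumes of ice-cold methanol containing 500 nM internal standard, then centrifuged. Analyte/IS area ratios were quantified by LC-MS/MS as % remaining versus T0. t1/2 = −0.693/k, with k from the slope of log % remaining versus time.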

The test system of data set [2] is Plasma. Nature of the data set: Stability in rat plasma at 10 uM up to 360 mins in presence of EDTA by LC-MS/MS analysis. The data set is classed as ADME, cell-free. To be noted: 6 h. The procedure, abridged:
(§2)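 Rat plasma incubated in duplicate at 37 °C with 10 µM test compound (1% methanol), plus either 1 mM DTNB (11) or 0.5 mM EDTA (12). Duplicate controls used methanol in place of the inhibitor. Samples taken from 0 to 360 min and quenched with 9 volumes of cold methanol containing internal standard. Remaining compound measured by LC-MS/MS relative to T0.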

Data set [3] concerns the target T1, Liver carboxylesterase 1 (Mus musculus, UniProt Q8VCC2).
T1 sequence (Q8VCC2 whole entry): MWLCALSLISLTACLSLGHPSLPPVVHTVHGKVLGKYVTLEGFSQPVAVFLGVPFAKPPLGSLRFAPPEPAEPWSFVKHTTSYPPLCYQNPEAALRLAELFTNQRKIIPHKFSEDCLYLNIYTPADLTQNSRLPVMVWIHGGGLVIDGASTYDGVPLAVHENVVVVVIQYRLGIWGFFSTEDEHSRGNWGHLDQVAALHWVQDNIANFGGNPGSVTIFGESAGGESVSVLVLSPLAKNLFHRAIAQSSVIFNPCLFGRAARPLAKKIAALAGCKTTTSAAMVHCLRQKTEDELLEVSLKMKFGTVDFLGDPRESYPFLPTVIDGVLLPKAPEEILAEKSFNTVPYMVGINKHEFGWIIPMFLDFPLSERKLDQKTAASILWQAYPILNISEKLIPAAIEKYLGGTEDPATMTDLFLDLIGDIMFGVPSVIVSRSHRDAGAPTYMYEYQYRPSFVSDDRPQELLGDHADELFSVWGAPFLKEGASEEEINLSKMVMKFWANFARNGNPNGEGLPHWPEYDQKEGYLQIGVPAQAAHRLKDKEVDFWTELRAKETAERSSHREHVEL
Description: Drug metabolism assessed as mouse CES1-mediated compound hydrolysis after 6 hrs. The data set is classed as ADME.

Data set [4] in a line: Half life in human plasma at 10 uM up to 360 mins by LC-MS/MS analysis. It is filed as ADME, cell-free. In short, it runs like this: as §1
For data set [5], the target named is T2, Liver carboxylesterase 1 (Homo sapiens, UniProt P23141).
T2 sequence (P23141 whole entry): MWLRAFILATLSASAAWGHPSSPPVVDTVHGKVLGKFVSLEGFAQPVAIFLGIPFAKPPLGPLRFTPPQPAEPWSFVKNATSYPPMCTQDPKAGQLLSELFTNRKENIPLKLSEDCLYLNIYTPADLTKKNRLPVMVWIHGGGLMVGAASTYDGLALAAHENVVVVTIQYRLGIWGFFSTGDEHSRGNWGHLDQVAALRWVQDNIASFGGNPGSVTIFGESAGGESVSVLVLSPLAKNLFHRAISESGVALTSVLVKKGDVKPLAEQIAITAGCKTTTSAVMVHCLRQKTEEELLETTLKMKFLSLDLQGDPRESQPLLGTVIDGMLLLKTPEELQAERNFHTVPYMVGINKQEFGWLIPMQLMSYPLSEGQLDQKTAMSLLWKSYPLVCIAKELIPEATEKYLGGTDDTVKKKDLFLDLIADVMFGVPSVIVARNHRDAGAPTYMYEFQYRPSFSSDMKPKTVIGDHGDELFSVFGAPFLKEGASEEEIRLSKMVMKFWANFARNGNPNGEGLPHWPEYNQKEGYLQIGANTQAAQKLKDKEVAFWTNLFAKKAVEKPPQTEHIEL
Nature of the data set: Drug metabolism assessed as human CES1-mediated compound hydrolysis after 6 hrs. It is filed as ADME.

Data set [6] can be described thus: Half life in rat intestinal microsomes at 1 uM up to 120 mins by LC-MS/MS analysis. It is filed as ADME, Intestine, Microsome. The procedure, abridged: (§3)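 Run under non-oxidative conditions, in duplicate at 37 °C: 1 µM test compound (1% methanol) with 1 mg/mL rat liver or rat intestinal microsomal protein. Samples taken at 0, 15, 30, 60 and 120 min and quenched with 4 volumes of cold methanol or acetonitrile containing 200 nM internal standard. Triplicate controls used denatured microsomes. LC-MS/MS gave % remaining versus T0; t1/2 = −0.693/k.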

Data set [7] is described as follows: Half life in rat liver microsomes at 1 uM up to 120 mins by LC-MS/MS analysis. It is filed as ADME, microsome. The procedure, abridged: as §3
For data set [8], the system named is Plasma. Description: Stability in rat plasma at 10 uM up to 360 mins in presence of DTNB by LC-MS/MS analysis. The data set is classed as ADME, cell-free. To be noted: 6 h. The procedure, abridged: as §2
Data set [9] deals with Plasma. Description: Half life in rat plasma at 10 uM up to 360 mins in presence of 3-cyclohexylpropanehydroxamic acid by LC-MS/MS analysis. The data set is classed as ADME, cell-free. To be noted: 6 h.
The test system of data set [10] is Plasma. Description: Half life in rat plasma at 10 uM up to 360 mins in presence of 4-cyclohexylbutanehydroxamic acid by LC-MS/MS analysis. To be noted: 6 h. It is filed as ADME, cell-free.
Data set [11] in a line: Half life in rat plasma at 10 uM up to 360 mins in presence of N-hydroxy-N'-phenylsuccinamide by LC-MS/MS analysis. The data set is classed as ADME, cell-free. To be noted: with N-hydroxy-N'-phenylsuccinamide (concentration not stated).
Data set [12] in a line: Half life in human liver microsomes at 10 uM up to 120 mins by LC-MS/MS analysis. The data set is classed as ADME, microsome. In general terms: Liver microsomes are vesicles of endoplasmic reticulum, rich in cytochrome P450 enzymes.

Each structure is given as a SMILES string. Where only a bound is given, the exact number is not on record here.

For orientation: half-life means the time needed for the level to fall by half in the phase considered.

Regarding `O=C(NO)C(Cc1ccccc1)C(=O)NCc1ccccc1` (stereo not given), the figures for the half-life at 10 µM in [1] and in data set [4] were 48 min and above 360 min, respectively. The Stability result in the data set with Plasma [2] is “Unstable”. Besides, the Drug metabolism result on Liver carboxylesterase 1 [3] and on Liver carboxylesterase 1 [5] was “Metabolite_Detected” in each case.
As to `O=C(CCc1ccccc1)NO`, the Stability entry with Plasma [2] is on record as “Unstable”. In addition, the half-life at 1 µM in data set [6] is above 360 min; in [7], 15 min. For the same compound, the Drug metabolism result at Liver carboxylesterase 1 [3] and on Liver carboxylesterase 1 [5] was “Metabolite_Detected” in each case.
As to `O=C(CCC12CC3CC(CC(C3)C1)C2)NO`, the half-life at 10 µM was 30 min in data set [1] and above 360 min in data set [4]. For the same compound, the Stability result in the data set with Plasma [8] is “Unstable”.
As for `O=C(CCCc1ccccc1)NO` [PHENYLBUTYRYLHYDROXAMIC ACID], the Stability result in the data set on Plasma [2] is on record as “Unstable”. The t1/2 with Plasma [9] is 1360 min; in the data set on Plasma [10], 1850 min. In addition, in data set [11], the half-life at 10 µM is 1200 min.
On to `CC(=O)Oc1cc2c(s1)CCN(C(C(=O)C1CC1)c1ccccc1F)C2` (stereo not given) [PRASUGREL], for which the half-life at 1 µM in data set [6] was found to be 1 min.
The compound `CCOC(=O)[C@H](CCc1ccccc1)N[C@@H](C)C(=O)N1[C@H](C(=O)O)C[C@H]2CCCC[C@@H]21` [TRANDOLAPRIL] gave a half-life at 10 µM in data set [12] of 20 min. The half-life at 1 µM in data set [7] came to 7 min.

The record behind these values is ChEMBL document CHEMBL4028870, “Controlling Plasma Stability of Hydroxamic Acids: A MedChem Toolbox” (J Med Chem, 2017).
